Laboratory results reported in ChEMBL document CHEMBL5661969, “Preclinical evaluation of a potent novel DNA-dependent protein kinase inhibitor NU7441” (Cancer Res, 2006).
Calls of active or inactive are those of the source. The calls are words filed in the database; no cut-off is given here.

Experiments:
[1] = molecular target: T1, DNA-dependent protein kinase catalytic subunit (Homo sapiens, UniProt P78527); test: Inhibition of DNA-PK in human SW480 cells assessed potentiation of ionizing radiation-induced cytotoxicity by measuring ratio of cytotoxic agent required to kill 90% of the cells in the absence and presence of compound; format: cell-based
T1 sequence (P78527 whole entry): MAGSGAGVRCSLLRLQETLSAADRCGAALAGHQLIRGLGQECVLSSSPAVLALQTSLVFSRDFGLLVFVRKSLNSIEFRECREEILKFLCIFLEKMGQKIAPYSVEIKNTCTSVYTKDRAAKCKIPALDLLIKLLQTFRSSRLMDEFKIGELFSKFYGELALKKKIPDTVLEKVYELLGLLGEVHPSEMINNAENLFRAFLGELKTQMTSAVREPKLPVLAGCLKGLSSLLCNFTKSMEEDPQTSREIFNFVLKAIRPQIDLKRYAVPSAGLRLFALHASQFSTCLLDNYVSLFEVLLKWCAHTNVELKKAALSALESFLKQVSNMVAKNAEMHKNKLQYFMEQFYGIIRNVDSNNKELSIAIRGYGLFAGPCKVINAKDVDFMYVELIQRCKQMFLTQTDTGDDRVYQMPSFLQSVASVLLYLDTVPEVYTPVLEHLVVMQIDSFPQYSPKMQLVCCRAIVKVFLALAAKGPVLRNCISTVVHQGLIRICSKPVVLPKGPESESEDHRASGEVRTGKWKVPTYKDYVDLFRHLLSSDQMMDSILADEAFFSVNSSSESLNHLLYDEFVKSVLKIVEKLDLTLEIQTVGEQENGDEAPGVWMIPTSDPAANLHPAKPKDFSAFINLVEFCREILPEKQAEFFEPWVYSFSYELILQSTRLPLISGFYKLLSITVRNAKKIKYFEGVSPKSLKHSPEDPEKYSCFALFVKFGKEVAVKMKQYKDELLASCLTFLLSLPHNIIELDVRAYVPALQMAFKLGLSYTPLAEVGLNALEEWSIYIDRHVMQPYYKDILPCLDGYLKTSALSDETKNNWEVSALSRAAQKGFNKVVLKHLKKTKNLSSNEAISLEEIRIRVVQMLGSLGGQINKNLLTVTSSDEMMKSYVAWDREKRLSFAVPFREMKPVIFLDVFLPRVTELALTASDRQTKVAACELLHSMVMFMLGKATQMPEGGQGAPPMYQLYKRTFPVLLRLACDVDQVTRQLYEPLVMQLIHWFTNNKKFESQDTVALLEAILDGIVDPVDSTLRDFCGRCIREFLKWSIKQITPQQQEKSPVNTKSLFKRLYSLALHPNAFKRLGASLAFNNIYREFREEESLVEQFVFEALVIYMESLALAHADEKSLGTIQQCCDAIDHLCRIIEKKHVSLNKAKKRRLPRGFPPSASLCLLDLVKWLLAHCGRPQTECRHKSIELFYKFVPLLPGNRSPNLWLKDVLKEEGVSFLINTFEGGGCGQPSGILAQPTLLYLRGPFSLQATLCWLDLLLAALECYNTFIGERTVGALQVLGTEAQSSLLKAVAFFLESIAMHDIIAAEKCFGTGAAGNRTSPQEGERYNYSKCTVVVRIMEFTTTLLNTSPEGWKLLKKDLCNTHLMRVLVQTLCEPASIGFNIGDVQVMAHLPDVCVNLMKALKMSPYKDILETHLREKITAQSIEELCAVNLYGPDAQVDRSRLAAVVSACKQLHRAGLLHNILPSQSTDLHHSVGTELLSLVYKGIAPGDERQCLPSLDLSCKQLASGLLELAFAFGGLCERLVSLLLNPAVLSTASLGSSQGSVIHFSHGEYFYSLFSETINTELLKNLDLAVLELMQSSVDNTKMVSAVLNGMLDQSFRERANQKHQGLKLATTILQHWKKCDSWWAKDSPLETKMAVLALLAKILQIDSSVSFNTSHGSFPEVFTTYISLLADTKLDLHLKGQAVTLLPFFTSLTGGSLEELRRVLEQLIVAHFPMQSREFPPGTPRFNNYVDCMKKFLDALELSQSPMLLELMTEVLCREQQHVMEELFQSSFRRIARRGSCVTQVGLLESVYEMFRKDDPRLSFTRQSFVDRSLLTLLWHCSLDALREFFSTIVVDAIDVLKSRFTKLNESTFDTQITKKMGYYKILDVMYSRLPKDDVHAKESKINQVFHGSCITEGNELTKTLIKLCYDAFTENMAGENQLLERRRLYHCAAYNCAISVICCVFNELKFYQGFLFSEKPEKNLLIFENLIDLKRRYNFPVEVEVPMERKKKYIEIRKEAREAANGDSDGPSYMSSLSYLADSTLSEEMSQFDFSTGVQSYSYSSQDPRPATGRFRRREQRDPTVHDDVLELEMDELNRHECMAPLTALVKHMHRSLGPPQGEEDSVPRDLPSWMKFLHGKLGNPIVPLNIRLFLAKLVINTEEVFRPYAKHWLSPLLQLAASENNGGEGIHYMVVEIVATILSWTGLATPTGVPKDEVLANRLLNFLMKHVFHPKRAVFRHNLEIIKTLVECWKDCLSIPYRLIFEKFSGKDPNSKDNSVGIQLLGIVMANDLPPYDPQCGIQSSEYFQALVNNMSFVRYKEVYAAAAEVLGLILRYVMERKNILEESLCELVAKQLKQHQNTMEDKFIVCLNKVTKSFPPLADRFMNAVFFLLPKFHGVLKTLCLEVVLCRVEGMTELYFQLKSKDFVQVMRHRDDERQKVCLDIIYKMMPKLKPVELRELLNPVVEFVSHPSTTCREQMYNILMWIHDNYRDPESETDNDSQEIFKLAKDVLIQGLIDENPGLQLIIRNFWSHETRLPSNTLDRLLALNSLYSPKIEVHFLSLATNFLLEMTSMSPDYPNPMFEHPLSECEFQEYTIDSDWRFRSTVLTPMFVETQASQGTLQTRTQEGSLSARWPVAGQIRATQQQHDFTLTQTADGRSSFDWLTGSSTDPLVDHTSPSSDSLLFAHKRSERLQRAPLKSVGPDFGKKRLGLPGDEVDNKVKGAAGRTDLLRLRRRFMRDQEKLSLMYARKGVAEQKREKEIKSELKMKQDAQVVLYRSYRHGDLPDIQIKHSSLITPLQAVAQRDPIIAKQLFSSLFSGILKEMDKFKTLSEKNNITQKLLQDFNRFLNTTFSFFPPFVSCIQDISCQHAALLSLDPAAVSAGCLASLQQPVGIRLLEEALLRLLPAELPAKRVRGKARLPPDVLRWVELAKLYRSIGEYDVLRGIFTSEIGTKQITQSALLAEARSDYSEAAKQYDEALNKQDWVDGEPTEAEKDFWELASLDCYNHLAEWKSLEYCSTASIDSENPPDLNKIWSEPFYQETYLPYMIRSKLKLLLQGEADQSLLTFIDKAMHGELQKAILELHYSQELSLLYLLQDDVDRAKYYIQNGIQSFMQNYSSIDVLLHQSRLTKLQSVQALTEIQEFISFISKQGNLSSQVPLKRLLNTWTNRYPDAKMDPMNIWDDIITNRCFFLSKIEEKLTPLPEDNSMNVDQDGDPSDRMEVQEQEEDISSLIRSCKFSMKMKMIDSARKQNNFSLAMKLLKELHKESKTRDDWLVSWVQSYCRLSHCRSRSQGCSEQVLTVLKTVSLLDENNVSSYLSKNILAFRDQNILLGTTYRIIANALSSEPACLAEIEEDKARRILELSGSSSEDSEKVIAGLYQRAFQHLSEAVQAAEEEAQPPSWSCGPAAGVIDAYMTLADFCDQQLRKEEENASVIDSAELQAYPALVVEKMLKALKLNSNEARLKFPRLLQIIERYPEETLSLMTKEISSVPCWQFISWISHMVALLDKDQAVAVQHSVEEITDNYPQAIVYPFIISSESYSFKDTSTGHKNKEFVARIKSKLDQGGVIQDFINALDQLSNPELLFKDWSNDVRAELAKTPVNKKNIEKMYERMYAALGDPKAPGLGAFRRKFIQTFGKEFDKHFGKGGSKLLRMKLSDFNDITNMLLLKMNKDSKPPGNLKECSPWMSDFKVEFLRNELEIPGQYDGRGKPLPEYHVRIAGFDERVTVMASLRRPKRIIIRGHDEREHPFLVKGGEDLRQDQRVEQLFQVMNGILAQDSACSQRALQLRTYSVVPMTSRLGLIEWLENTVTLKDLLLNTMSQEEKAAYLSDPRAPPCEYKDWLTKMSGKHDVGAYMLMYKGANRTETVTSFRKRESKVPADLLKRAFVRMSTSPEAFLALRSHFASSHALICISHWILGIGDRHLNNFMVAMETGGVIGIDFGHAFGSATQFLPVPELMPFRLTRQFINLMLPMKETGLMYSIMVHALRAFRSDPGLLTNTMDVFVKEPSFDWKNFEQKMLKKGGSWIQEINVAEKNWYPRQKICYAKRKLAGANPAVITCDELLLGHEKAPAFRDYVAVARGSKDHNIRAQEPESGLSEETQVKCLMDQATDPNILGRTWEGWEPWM

[2] = Cytotoxicity against Chinese hamster DNA-PK deficient V3 cells assessed as reduction in cell survival measured after 16 hrs by crystal violet staining based assay; format: toxicity, Cricetulus griseus; details: v3, 16 h
Outline: (§1)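 V3 (DNA-PKcs-deficient CHO) and V3-YAC (human DNA-PKcs YAC, kept on G-418 500 μg/mL) cells were grown in RPMI/10% FBS. Exponential cells were exposed to agent in 0.5% DMSO for 16 h, then trypsinized and reseeded at 100–100,000 per dish in drug-free medium. Colonies were stained with crystal violet after 10–14 days and counted. Survival is relative to 0.5% DMSO controls.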

[3] = Cytotoxicity against Chinese hamster DNA-PK proficient V3-YAC cells assessed as reduction in cell survival measured after 16 hrs by crystal violet staining based assay; format: toxicity, Cricetulus griseus; outline: as §1
[4] = Selectivity ratio of LD90 for cytotoxicity against Chinese hamster DNA-PK proficient V3-YAC cells to LD90 for cytotoxicity against Chinese hamster DNA-PK deficient V3 cells; format: toxicity, cell-based, Cricetulus griseus
Outline: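 Clonogenic survival of V3 and V3-YAC Chinese hamster ovary cells, RPMI/10% FBS, V3-YAC kept under G-418 at 500 μg/mL. Colonies read 10–14 days later. LD90 is the dose or concentration killing 90%, and the LD90 ratio gives the fold change.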

SW-620 [5] = test: Induction of DNA damage in human SW620 cells assessed as increase in formation of gamma-H2AX phosphorylation foci per cell at 1 umol/L preincubated for 1 hr followed by compound washout and measured after 30 mins by DAPI staining based immunofluorescence microscopic analysis; format: functional; details: dose 1 µmol/L
Outline: (§2)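 SW620 cells on coverslips at 50–70% confluence, preincubated 1 h ± 1 μmol/L agent, then 1 μmol/L etoposide for 1 h, washed three times, and kept ± agent for up to 24 h. Fixation in −20 °C methanol, then anti-γH2AX Ser139 antibody with FITC secondary and DAPI mounting. Foci counted in 30 nuclei from three areas per sample, in triplicate.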

SW-620 [6] = test: Induction of DNA damage in human SW620 cells assessed as loss of gamma-H2AX phosphorylation foci formation at 1 umol/L preincubated for 1 hr followed by compound washout and measured after 4 hrs by DAPI staining based immunofluorescence microscopic analysis relative to control; format: functional; details: dose 1 µmol/L, at 1 µM; outline: as §2
SW-620 [7] = test: Induction of DNA damage in human SW620 cells assessed as loss of gamma-H2AX phosphorylation foci formation at 1 umol/L preincubated for 1 hr followed by compound washout and measured after 16 hrs by DAPI staining based immunofluorescence microscopic analysis relative to control; format: functional; details: dose 1 µmol/L, at 1 µM; outline: as §2
SW-620 [8] = test: Cell cycle arrest in human SW620 cells assessed as increase in G2-M-phase cell population at 0.1 uM measured after 16 hrs by propidium iodide staining based flow cytometry relative to control; format: functional
SW-620 [9] = test: Cell cycle arrest in human SW620 cells assessed as reduction in S-phase cell population at 0.1 uM measured after 16 hrs by propidium iodide staining based flow cytometry; format: functional
[10] = Toxicity in human SW620 cell xenografted athymic nude CD1 mouse assessed as maximum body weight loss at 11.35 mg/kg, ip administered 5 times daily for 5 days relative to control; format: organism-based, SW-620; details: in vivo, 120 h, time 5 day
SW-620 [11] = test: Antitumor activity against human SW620 cells xenografted in athymic nude CD1 mouse assessed as tumor growth delay at 11.35 mg/kg, ip administered 5 times daily for 5 days; format: functional; details: time 5 day
SW-620 [12] = test: Cell cycle arrest in human SW620 cells assessed as increase in G2-M-phase cell population at 10 nM measured after 16 hrs by propidium iodide staining based flow cytometry relative to control; format: functional
SW-620 [13] = test: Cell cycle arrest in human SW620 cells assessed as reduction in S-phase cell population at 10 nM measured after 16 hrs by propidium iodide staining based flow cytometry; format: functional
[14] = molecular target: T1, DNA-dependent protein kinase catalytic subunit; test: Inhibition of DNA-PK in human HCT-116 cells assessed as potentiation of ionizing radiation-induced cytotoxicity relative to radiation alone; format: cell-based
[15] = molecular target: T1, DNA-dependent protein kinase catalytic subunit; test: Inhibition of DNA-PK in human HCT-116 cells assessed as potentiation of etoposide-induced cytotoxicity relative to etoposide alone; format: cell-based
[16] = Inhibition of ATM in Chinese hamster DNA-PK proficient V3-YAC cells assessed as potentiation of ionizing radiation-induced cytotoxicity by measuring fold change in radiation LD90 at 10 umol/L preincubated for 1 hr followed by gamma-irradiation and measured after 16 hrs by crystal violet staining based assay relative to radiation alone; parameters: species or system Cricetulus griseus; details: dose 10 µmol/L; time 17 hrs; condition cancer
[17] = Inhibition of ATM in Chinese hamster DNA-PK proficient V3-YAC cells assessed as potentiation of etoposide-induced cytotoxicity by measuring fold change in etoposide LD90 at 10 umol/L measured after 16 hrs by crystal violet staining based assay relative to etoposide alone; parameters: species or system Cricetulus griseus; details: dose 10 µmol/L, condition cancer
[18] = Cytotoxicity against Chinese hamster DNA-PK deficient V3 cells assessed as increase in etoposide-induced cytotoxicity by measuring fold change in etoposide LD90 at 10 umol/L measured after 16 hrs by crystal violet staining based assay relative to etoposide alone; format: toxicity, cell-based, Cricetulus griseus; details: v3, 16 h, 10 µM, dose 10 µmol/L

SMILES: O=c1cc(N2CCOCC2)oc2c(-c3ccccc3)cccc12
- Ratio [1]: 1.9

SMILES: COC[C@H]1OC(=O)c2coc3c2[C@@]1(C)C1=C(C3=O)[C@@H]2CCC(=O)[C@@]2(C)C[C@H]1OC(C)=O
- Ratio [1]: 2.8

SMILES: COc1cc([C@@H]2c3cc4c(cc3[C@@H](O[C@@H]3O[C@@H]5CO[C@@H](C)O[C@H]5[C@H](O)[C@H]3O)[C@H]3COC(=O)[C@H]23)OCO4)cc(OC)c1O [ETOPOSIDE]
- LD90 [2]: 0.6 µmol/L
- LD90 [3]: 1.8 µmol/L
- selectivity ratio [4]: 3
- Activity (SW-620 [5]): 22
- Activity (SW-620 [6]): 39%
- Activity (SW-620 [7]): 5.3%
- Activity (SW-620 [8]): 83%
- Activity (SW-620 [9]): Active

SMILES: COc1cc([C@@H]2c3cc4c(cc3[C@@H](O[C@@H]3O[C@@H]5CO[C@@H](C)O[C@H]5[C@H](O)[C@H]3O)[C@H]3COC(=O)[C@H]23)OCO4)cc(OC)c1OP(=O)(O)O [ETOPOSIDE PHOSPHATE]
- Activity [10]: 6%
- Time (SW-620 [11]): 2.7 days

SMILES: COc1cccc2c1C(=O)c1c(O)c3c(c(O)c1C2=O)C[C@@](O)(C(=O)CO)C[C@@H]3O[C@H]1C[C@H](N)[C@H](O)[C@H](C)O1 [DOXORUBICIN]
- Activity (SW-620 [12]): 158%
- Activity (SW-620 [13]): Active

SMILES: CC(=O)c1ccc(N2CCOCC2)cc1O
- fold change (FC) [14]: 4
- fold change (FC) [15]: 15

SMILES: O=c1cc(-c2cccc3c2Sc2ccccc2S3)oc(N2CCOCC2)c1 [KU-55933]
- fold change (FC) [16]: 2
- fold change (FC) [17]: 6
- fold change (FC) [18]: 6
